Results as given in ChEMBL document CHEMBL4004794, “Identification of Neuroprotective Spoxazomicin and Oxachelin Glycosides via Chemoenzymatic Glycosyl-Scanning” (J Nat Prod, 2017).
The source made the active and inactive calls. No cut-off for these calls is given here.

Columns and labels:
[1] = tested on: Staphylococcus aureus; assay: Antibacterial activity against Staphylococcus aureus ATCC 6538 at <= 60 to 120 uM; type: functional
Method in brief: (§1)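 Run in triplicate by the group's previously reported protocols. Compounds were tested up to 60–120 μM against bacteria and yeast, and up to 20 μM against non-small-cell lung A549 cells. Bacterial strains were S. aureus ATCC 6538, M. luteus NRRL B-287, E. coli NRRL B-3708 and S. enterica ATCC 10708. The yeast was S. cerevisiae ATCC 204508.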

[2] = tested on: Micrococcus luteus; assay: Antibacterial activity against Micrococcus luteus NRRL B-287 at <= 60 to 120 uM; type: functional; method in brief: as §1
[3] = tested on: Escherichia coli; assay: Antibacterial activity against Escherichia coli NRRL B-3708 at <= 60 to 120 uM; type: functional; method in brief: as §1
[4] = tested on: Salmonella enterica subsp. enterica serovar Choleraesuis str. ATCC 10708; assay: Antibacterial activity against Salmonella enterica ATCC 10708 at <= 60 to 120 uM; type: functional
Method in brief: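 Run in triplicate against S. enterica ATCC 10708, a strain obtained from ATCC. Compounds were tested at concentrations up to ≤60−120 μM.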

[5] = tested on: Saccharomyces cerevisiae; assay: Antifungal activity against Saccharomyces cerevisiae ATCC 204508 at <= 60 to 120 uM; type: functional; method in brief: as §1
[6] = tested on: A549; assay: Cytotoxicity against human A549 cells at <= 20 uM; type: functional, cell-based; method in brief: as §1
[7] = tested on: Hippocampal neurone; assay: Neuroprotective activity against EtOH-induced cytotoxicity in Sprague-Dawley rat primary hippocampal neurons assessed as decrease in propidium iodide uptake at 0.01 to 0.1 uM after 48 hrs by fluorescence microscopic method; type: functional, cell-based
Method in brief: (§2)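 Rat hippocampus-derived primary cell cultures were exposed for 48 h to 100 mM EtOH, with or without compound (0.01–1.0 μM, dose–response). A DMSO control was included. Damage was read as propidium iodide uptake into compromised cells.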

[8] = tested on: Hippocampal neurone; assay: Neuroprotective activity against EtOH-induced cytotoxicity in Sprague-Dawley rat primary hippocampal neurons assessed as decrease in propidium iodide uptake at 0.1 to 1 uM after 48 hrs by fluorescence microscopic method; type: functional, cell-based; method in brief: as §2
[9] = tested on: Hippocampal neurone; assay: Neuroprotective activity against EtOH-induced cytotoxicity in Sprague-Dawley rat primary hippocampal neurons assessed as decrease in propidium iodide uptake at 1 uM after 48 hrs by fluorescence microscopic method; type: functional, cell-based; method in brief: as §2
[10] = tested on: Hippocampal neurone; assay: Neuroprotective activity against EtOH-induced cytotoxicity in Sprague-Dawley rat primary hippocampal neurons assessed as decrease in propidium iodide uptake at 0.01 to 1 uM after 48 hrs by fluorescence microscopic method; type: functional, cell-based; method in brief: as §2

Compound | Activity [1] | Activity [2] | Activity [3] | Activity [4] | Activity [5] | Activity [6] | Activity [7] | Activity [8] | Activity [9] | Activity [10]
N[C@H]1[C@H](Oc2ccccc2C2=N[C@H](C(=O)N[C@@H](CO)C(=O)N[C@H](CCCN(O)C=O)C(=O)NCCC(=O)N[C@@H]3CCCN(O)C3=O)CO2)O[C@H](CO)[C@@H](O)[C@@H]1O | inactive | inactive | inactive | inactive | inactive | inactive |  |  |  | 
C[C@H](CO)NC(=O)c1ccccc1O | inactive | inactive | inactive | inactive | inactive | inactive |  |  |  | 
NC(=O)[C@@H]1COC(c2ccccc2O[C@@H]2O[C@H](CO)[C@@H](O)[C@H](O)[C@H]2O)=N1 | inactive | inactive | inactive | inactive | inactive | inactive | inactive | Active |  | 
OC[C@H]1O[C@@H](OC[C@@H]2COC(c3ccccc3O)=N2)[C@H](O)[C@@H](O)[C@@H]1O | inactive | inactive | inactive | inactive | inactive | inactive |  |  |  | 
O=CN(O)CCC[C@@H](NC(=O)[C@H](CO)NC(=O)[C@@H]1COC(c2ccccc2O)=N1)C(=O)NCCC(=O)N[C@@H]1CCCN(O)C1=O | inactive | inactive | inactive | inactive | inactive | inactive |  |  |  | 
N[C@H]1[C@H](Oc2ccccc2C(=O)NC(CO)CO)O[C@H](CO)[C@@H](O)[C@@H]1O | inactive | inactive | inactive | inactive | inactive | inactive |  |  |  | 
C[C@H](CO)NC(=O)c1ccccc1O[C@@H]1O[C@H](CO)[C@@H](O)[C@H](O)[C@H]1N | inactive | inactive | inactive | inactive | inactive | inactive |  |  |  | 
O=CN(O)CCC[C@@H](NC(=O)[C@H](CO)NC(=O)[C@@H]1COC(c2ccccc2O[C@@H]2O[C@H](CO)[C@@H](O)[C@H](O)[C@H]2O)=N1)C(=O)NCCC(=O)N[C@@H]1CCCN(O)C1=O | inactive | inactive | inactive | inactive | inactive | inactive |  |  |  | 
O=C(NC(CO)CO)c1ccccc1O[C@@H]1O[C@H](CO)[C@@H](O)[C@H](O)[C@H]1O | inactive | inactive | inactive | inactive | inactive | inactive |  |  |  | 
C[C@@H](CO)NC(=O)c1ccccc1O[C@@H]1O[C@H](CO)[C@@H](O)[C@H](O)[C@H]1O | inactive | inactive | inactive | inactive | inactive | inactive |  |  |  | 
OC[C@@H]1COC(c2ccccc2O[C@@H]2O[C@H](CO)[C@@H](O)[C@H](O)[C@H]2O)=N1 | inactive | inactive | inactive | inactive | inactive | inactive | Active |  | inactive | 
C[C@@H](CO)NC(=O)c1ccccc1O | inactive | inactive | inactive | inactive | inactive | inactive |  |  |  | 
N[C@H]1[C@H](Oc2ccccc2C2=N[C@H](CO)CO2)O[C@H](CO)[C@@H](O)[C@@H]1O | inactive | inactive | inactive | inactive | inactive | inactive |  |  |  | inactive
OC[C@@H]1COC(c2ccccc2O)=N1 | inactive | inactive | inactive | inactive | inactive | inactive |  |  |  | 
NC(=O)[C@@H]1COC(c2ccccc2O)=N1 | inactive | inactive | inactive | inactive | inactive | inactive |  |  |  | 
C[C@H](CO)NC(=O)c1ccccc1O[C@@H]1O[C@H](CO)[C@@H](O)[C@H](O)[C@H]1O | inactive | inactive | inactive | inactive | inactive | inactive |  |  |  | 
C[C@@H](CO)NC(=O)c1ccccc1O[C@@H]1O[C@H](CO)[C@@H](O)[C@H](O)[C@H]1N | inactive | inactive | inactive | inactive | inactive | inactive |  |  |  | 
O=C(NC(CO)CO)c1ccccc1O | inactive | inactive | inactive | inactive | inactive | inactive |  |  |  | 
